The source of these data is ChEMBL document CHEMBL1177705, “Synthesis and biological characterization of the histone deacetylase inhibitor largazole and C7- modified analogues” (J Med Chem, 2010).

Active and inactive are the calls of the source. The rule behind the calls is not given here.

One may read the IC50 as the concentration at which inhibition is half-maximal.

Test [1] addresses T1, Histone deacetylase 1 (Homo sapiens, UniProt Q13547). Put plainly: Inhibition of human recombinant HDAC1 after 15 mins by fluorimetric assay.
In test [2] the target is Histone deacetylase 4 (Homo sapiens, UniProt P56524). Put plainly: Inhibition of human recombinant HDAC4 after 15 mins by fluorimetric assay.
The test system of test [3] is NB-4. The test can be described thus: Cell cycle arrest in human NB4 cells assessed as increase in accumulation at pre-G1 phase at 1 uM after 24 hrs by FACS analysis. In kind it is functional, cell-based. The method in brief: (§1)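 NB4 acute promyelocytic leukemia cells grown in RPMI 1640 with heat-inactivated FBS, glutamine, antibiotics, 37 °C, 5% CO2. Compounds given from DMSO. They were kept 30 min in the dark, then DNA content was read by flow cytometry with the pre-G1 fraction scored. Run in triplicate.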
Background: A flow cytometer gives signals particle by particle.

Test [4] has as its system NB-4. The test can be described thus: Cell cycle arrest in human NB4 cells assessed as increase in accumulation at pre-G1 phase at 5 uM after 24 hrs by FACS analysis. In kind it is functional, cell-based. The method in brief: as §1
For test [5], the system named is NB-4. Put plainly: Effect on differentiation of human NB4 cells assessed as induction of CD11c expression at 5 uM after 24 hrs by propidium iodide staining-base FACS analysis. In kind it is functional. The essentials: (§2)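 NB4 cells in RPMI 1640/FBS at 37 °C, 5% CO2, treated with compounds from DMSO. 2.5 × 10^5 cells were pelleted and PBS-washed, then stained 30 min at 4 °C in the dark with PE-anti-CD11c, with PE-IgG as isotype background control. Cells were resuspended in PBS with 0.25 μg/mL PI and analysed by flow cytometry, excluding PI-positive cells. Run in triplicate.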

The test system of test [6] is NB-4. The test can be described thus: Effect on differentiation of human NB4 cells assessed as induction of CD11c expression at 5 uM after 48 hrs by propidium iodide staining-base FACS analysis. In kind it is functional. The method in brief:
as §2

Test [7] concerns the target Tubulin (Homo sapiens) (UniProt P68371+Q9H4B7+P0DPH7+P68366+Q13509+Q71U36+P04350+Q3ZCM7+P07437+P68363+Q9BQE3+Q6PEY2+Q13885+Q9BVA1+Q9BUF5). The test can be described thus: Inhibition of HDAC in human NB4 cells assessed as increase in acetylate tubulin level at 5 uM after 24 hrs by Western blot analysis. In kind it is cell-based. To be noted: NB-4. The method in brief: (§3)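 NB4 cells treated with compounds from DMSO, harvested and PBS-washed. Lysis was 15 min at 4 °C in 50 mM Tris-HCl pH 7.4, 150 mM NaCl, 1% NP40, 10 mM NaF, 1 mM PMSF and protease inhibitors, then spun 30 min at 4 °C. Protein was measured by Bradford and lysates immunoblotted, with ERK1 as loading control.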
A general note: In western blotting, separated proteins are transferred to a membrane and probed.

For test [8], the system named is NB-4. The test can be described thus: Induction of p21WAF1/CIP1 expression in human NB4 cells at 5 uM after 24 hrs by Western blot analysis. It counts as functional, cell-based. The method in brief: as §3
Test [9] concerns the target Histone deacetylase (Homo sapiens) (UniProt Q13547+O15379+Q9UBN7+Q92769+Q9UQL6+Q8WUI4+Q9BY41+Q96DB2+P56524+Q9UKV0+Q969S8). To be noted: NB-4, at 5 µM.
The subject of test [10] is NB-4. The test can be described thus: Cell cycle arrest in human NB4 cells assessed as mild increase in accumulation at pre-G1 phase at 5 uM after 48 hrs by FACS analysis. It counts as functional, cell-based. The method in brief:
as §1

For test [11], the target named is T1, Histone deacetylase 1. The test can be described thus: Ratio of largazole IC50 to compound IC50 for human recombinant HDAC1.
Test [12] has as its target T1, Histone deacetylase 1. The test can be described thus: Ratio of compound IC50 to largazole IC50 for human recombinant HDAC1. The essentials:
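Enzyme was preincubated with compound 15 min at 37 °C, then 50 μM specific fluorogenic substrate was added. Reaction ran 1 h at 37 °C with gentle shaking, read by fluorescence; IC50 derived.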

T1 sequence (Q13547 whole entry): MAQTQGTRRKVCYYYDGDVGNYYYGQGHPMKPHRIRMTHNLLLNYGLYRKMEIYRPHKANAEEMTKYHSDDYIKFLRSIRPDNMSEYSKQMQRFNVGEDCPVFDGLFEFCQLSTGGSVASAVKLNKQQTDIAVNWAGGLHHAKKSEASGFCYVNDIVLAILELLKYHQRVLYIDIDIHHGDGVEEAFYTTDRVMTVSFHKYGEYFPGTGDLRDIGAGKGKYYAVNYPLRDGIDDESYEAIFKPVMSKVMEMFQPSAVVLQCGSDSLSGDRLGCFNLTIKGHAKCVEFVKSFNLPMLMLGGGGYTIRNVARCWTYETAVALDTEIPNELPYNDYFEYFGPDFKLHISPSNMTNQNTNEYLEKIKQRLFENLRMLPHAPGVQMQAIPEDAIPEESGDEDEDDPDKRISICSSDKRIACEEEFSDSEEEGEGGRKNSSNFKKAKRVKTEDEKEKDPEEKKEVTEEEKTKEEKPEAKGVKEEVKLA
Chain of Histone deacetylase 4 (P56524 whole entry): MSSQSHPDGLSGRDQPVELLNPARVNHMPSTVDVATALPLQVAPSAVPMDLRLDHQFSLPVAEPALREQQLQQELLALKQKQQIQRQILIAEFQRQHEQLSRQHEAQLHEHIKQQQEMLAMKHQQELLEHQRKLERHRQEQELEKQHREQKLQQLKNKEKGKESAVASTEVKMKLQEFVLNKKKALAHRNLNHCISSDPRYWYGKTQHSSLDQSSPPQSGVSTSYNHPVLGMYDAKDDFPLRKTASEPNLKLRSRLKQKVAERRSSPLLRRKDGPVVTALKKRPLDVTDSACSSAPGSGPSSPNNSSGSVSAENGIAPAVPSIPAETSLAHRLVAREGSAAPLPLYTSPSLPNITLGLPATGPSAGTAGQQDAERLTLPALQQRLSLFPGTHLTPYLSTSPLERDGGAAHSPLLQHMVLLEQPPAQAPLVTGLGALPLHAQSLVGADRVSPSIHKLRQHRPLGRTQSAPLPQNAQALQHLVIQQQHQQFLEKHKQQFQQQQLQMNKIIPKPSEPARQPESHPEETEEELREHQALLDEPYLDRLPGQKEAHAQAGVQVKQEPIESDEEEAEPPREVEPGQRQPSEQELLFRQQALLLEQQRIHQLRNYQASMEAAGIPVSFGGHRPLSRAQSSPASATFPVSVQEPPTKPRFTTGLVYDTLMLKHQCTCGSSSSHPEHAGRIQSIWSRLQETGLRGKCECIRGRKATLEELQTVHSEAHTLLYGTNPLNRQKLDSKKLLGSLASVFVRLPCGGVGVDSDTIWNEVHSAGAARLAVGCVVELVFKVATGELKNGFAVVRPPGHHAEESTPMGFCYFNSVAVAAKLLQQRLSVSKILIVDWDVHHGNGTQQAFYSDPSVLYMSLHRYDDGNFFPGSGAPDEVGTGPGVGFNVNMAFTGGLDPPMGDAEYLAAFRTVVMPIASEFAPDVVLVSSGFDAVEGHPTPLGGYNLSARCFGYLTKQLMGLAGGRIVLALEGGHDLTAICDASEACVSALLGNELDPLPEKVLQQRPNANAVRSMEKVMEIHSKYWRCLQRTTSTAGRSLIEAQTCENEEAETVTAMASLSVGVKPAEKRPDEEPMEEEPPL

Consider `CCCCCCCC(=O)SCC/C=C/[C@@H]1CC(=O)NCc2nc(cs2)C2=N[C@@](C)(CS2)C(=O)N[C@@H](C(C)C)C(=O)O1` [LARGAZOLE], for which the IC50 in [1] turned out to be 0.0114 µM; in [2], 3 µM. In addition, the outcome in test [3], in [4] and in test [8] was Active. The Activity in test [5] and in [6] was 5% in each case. In addition, the “increase in acetylated tubulin (active/not active)” value (shortened to “increase … (active/not active)”) in [7] was “Active”. Also, the inhibition result in test [9] is “Active”.
Regarding `Nc1ccccc1NC(=O)c1ccc(CNC(=O)OCc2cccnc2)cc1`, the outcome in test [4] and in [8] was Active.
Turning to `CC1=C(/C=C/C(C)=C/C=C/C(C)=C/C(=O)O)C(C)(C)CCC1`, the outcome in test [3] was Active.
Regarding `CCCCCCCC(=O)SCC/C=C/[C@@H]1CC(=O)NCc2nc(cs2)C2=N[C@@H](CS2)C(=O)N[C@@H](C(C)C)C(=O)O1`, the IC50 in test [1] is 0.0137 µM; in test [2], 7.5 µM. The result in test [3], in [4] and in test [8] was Active. Also, the Activity in test [5] and in test [6] was 5% throughout. In addition, the “increase … (active/not active)” value in test [7] was “Active”. Further, the inhibition entry in test [9] was “Active”.
On to `CCCCCCCC(=O)SCC/C=C/[C@@H]1CC(=O)NCc2nc(cs2)C2=N[C@@](Cc3ccccc3)(CS2)C(=O)N[C@@H](C(C)C)C(=O)O1`, for which the IC50 in test [1] came out at 0.0045 µM; in test [2], 3 µM. Moreover, the outcome in test [3], in [4] and in test [8] was Active. In addition, the Activity in [5] and in test [6] was 5% each time. For the same molecule, the “increase … (active/not active)” value in [7] was “Active”. In test [9], the inhibition result was “Active”.
`O=C(CCCCCCC(=O)Nc1ccccc1)NO`: the result in test [4] and in test [8] was Active. For the same molecule, the “increase … (active/not active)” value in [7] is “Active”.
Regarding `CCCCCCCC(=O)SCC/C=C/[C@@H]1CC(=O)NCc2nc(cs2)-c2nc(cs2)C(=O)N[C@@H](C(C)C)C(=O)O1`, the figures for the IC50 in test [1] and in test [2] were 0.0047 µM and 3 µM, respectively. Besides, the outcome in test [4] was inactive. In [10], the result was Active. In addition, the Activity in [5] and in [6] was 5% in each case. Besides, the “increase … (active/not active)” value in test [7] was “inactive”. For the same molecule, in test [11], the Ratio IC50 was 2. In addition, the inhibition result in test [9] is “Active”.
`CCCCCCCC(=O)SCC/C=C/[C@@H]1CC(=O)NCc2nc(cs2)C2=N[C@@](CC)(CS2)C(=O)N[C@@H](C(C)C)C(=O)O1`: the IC50 amounted to 0.161 µM in test [1] and 4.9 µM in [2]. Further, the result in test [3], in test [4] and in [8] was Active. For the same molecule, the Activity in test [5] and in test [6] was 5% in each case. The Ratio IC50 in test [12] was determined as 10. Moreover, in test [7], the “increase … (active/not active)” value is “Active”. Further, the inhibition result in test [9] is “Active”.
